Results as given in publication PMC2858063 (Steroids, 2010).
“Also recorded” adds a separate entry of the source. Where two headings read alike, the source gives them in different places.

Assays:
[1] = target: T1, hu-mPRα (Homo sapiens, UniProt Q86WK9); test: hu-mPRα steroid binding assay; details: for RBA (Relative Binding Affinity): compared with progesterone (=100), human mPRα; for binding to hu-mPRα (in words): this study, Fig. 1, Table 1
T1 sequence (Q86WK9 1-346): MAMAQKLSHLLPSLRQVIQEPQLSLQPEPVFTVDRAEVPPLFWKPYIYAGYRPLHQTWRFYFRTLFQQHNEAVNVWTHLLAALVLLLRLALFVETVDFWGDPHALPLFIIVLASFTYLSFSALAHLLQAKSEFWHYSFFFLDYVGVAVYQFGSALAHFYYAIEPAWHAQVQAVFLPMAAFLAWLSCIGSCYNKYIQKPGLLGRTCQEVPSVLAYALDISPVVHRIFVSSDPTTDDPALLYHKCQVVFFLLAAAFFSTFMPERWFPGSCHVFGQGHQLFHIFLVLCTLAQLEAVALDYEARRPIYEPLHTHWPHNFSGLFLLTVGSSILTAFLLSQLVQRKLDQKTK

[2] = target: T1, hu-mPRα; test: MAPK activation assay; assay type: cell-based; details: 100 nM, 10 min, mPRα-transfected MDA-MB-231 cells
Procedure, shortened: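 Control and mPRα-transfected MDA-MB-231 cells were serum-starved 5–6 days, then treated 10 min with progestins (100 nM; 1–100 nM for concentration-response), with EGF as positive control. Lysis was in RIPA buffer plus protease inhibitors. Lysate (10 μg/lane, non-reducing) ran on duplicate SDS gels, was blotted, and was probed for total or phospho-p42/44 with rabbit monoclonals, then HRP anti-rabbit 1 h. Detection was by chemiluminescence on film. Runs were repeated 3–4 times, with statistics versus vehicle.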

[3] = target: T2, human nPR (Homo sapiens, UniProt P06401); test: nPR steroid binding assay; details: that of progesterone
T2 sequence (P06401 679-933 limits assumed): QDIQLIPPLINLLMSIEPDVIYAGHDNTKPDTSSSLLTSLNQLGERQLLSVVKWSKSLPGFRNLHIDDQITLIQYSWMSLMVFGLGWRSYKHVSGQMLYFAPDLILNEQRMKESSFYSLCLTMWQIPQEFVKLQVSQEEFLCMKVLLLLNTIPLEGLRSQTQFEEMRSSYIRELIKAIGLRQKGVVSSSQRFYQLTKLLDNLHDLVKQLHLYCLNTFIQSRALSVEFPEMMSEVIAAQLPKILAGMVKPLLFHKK

[4] = target: T1, hu-mPRα; details: cited from earlier work; for binding affinity for nPR compared with mPRα: selectivity in words
[5] = target: T2, human nPR; details: cited from earlier work; for pIC50 (mean): 50% displacement of [3H] Org 2058, extracted from log RBA; for logRBA: RBA (%) compared with that of Org 2058 (=100%)

Row | Molecule | RBA (Relative Binding Affinity) [1] [%] | binding to hu-mPRα (in words) [1] | pIC50 (mean) [5] | logRBA [5] | other results
1 | 3,20-dioxopregn-4-ene-18-carbonitrile | 1.8 | low binding affinities |  |  | 
2 | 18a-methylprogesterone [18a-Methylprogesterone (Org OE 64-0)] | 2009 | affinities higher than that of progesterone |  |  | MAPK activation (phosphorylation of ERK) [2]: mPRα agonists; relative binding affinity for nPR [3]: 20.8%
3 | C#CC1(O)CC[C@H]2[C@@H]3CCC4=CC(=O)CC[C@@H]4[C@H]3CC[C@@]21CC (mixture of isomers) [norgestrel] |  |  |  |  | binding affinity for nPR compared with mPRα [4]: greater binding affinity for nPR than mPRα
4 | CC(=O)[C@H]1CC[C@H]2[C@@H]3CCC4=CC(=O)[C@H](O)C[C@]4(C)[C@H]3CC[C@]12C [2α-hydroxyprogesterone] |  |  |  |  | binding to hu-mPRα (in words) ([4]; earlier series): poor binding
5 | CC(=O)[C@H]1CC[C@H]2[C@@H]3CCC4=CC(=O)[C@H](C#N)C[C@]4(C)[C@H]3CC[C@]12C [3,20-Dioxopregn-4-ene-2α-carbonitrile] | <1 | inactivity |  |  | 
6 | CC(=O)[C@H]1CC[C@H]2[C@@H]3CC[C@H]4C[C@H](O)CC[C@]4(C)[C@H]3CC[C@]12C [3α-Hydroxy-5α-pregnan-20-one] | 7.6 |  |  |  | IC50 [1]: 1150 nM
7 | CC(=O)[C@H]1CC[C@H]2[C@@H]3CC[C@H]4C[C@@H](O)CC[C@]4(C)[C@H]3CC[C@]12C [3β-Hydroxy-5α-pregnan-20-one] |  | absence of binding |  |  | 
8 | C[C@]12CC[C@H]3[C@@H](CC[C@H]4CC(=O)CC[C@@H]43)[C@@H]1CC[C@@H]2O [5α-Dihydronandrolone] |  |  | 6.50 | −0.22 | 
9 | C[C@]12CCC(=O)C[C@@H]1CC[C@@H]1[C@@H]2CC[C@]2(C)[C@@H](O)CC[C@@H]12 [5α-Dihydrotestosterone (DHT), 5α-Dihydrotestosterone] |  |  | 6.16 | −0.56 | 
10 | CC(=O)S[C@@H]1CC2=CC(=O)CC[C@]2(C)[C@H]2CC[C@]3(C)[C@@H](C(C)=O)CC[C@H]3[C@H]12 [7α-Acetylthioprogesterone (Org 33718-0), 7α-Acetylthioprogesterone] | <1 |  |  |  | 
11 | CC(=O)[C@H]1CC[C@H]2[C@@H]3CCC4=CC(=O)CC[C@]4(C)[C@H]3[C@@H](O)C[C@]12C [11β-hydroxyprogesterone] |  |  |  |  | lower binding affinity relative to progesterone ([4]; mPRα, observed earlier): 10 fold
12 | CCC1CC2C3CCC4=CC(=O)CCC4C3CCC2(C)C1C(=O)CO (stereo not drawn) [16α-ethyl-21-hydroxy-19-norpregn-4-ene-3,20-dione] |  |  |  | 2.00 | binding to hu-mPRα (in words) ([4]; earlier series): poor binding affinities; binding affinity for nPR compared with mPRα [4]: greater binding affinity for nPR than mPRα
13 | CCCCCC(=O)O[C@]1(C(C)=O)CC[C@H]2[C@@H]3CCC4=CC(=O)CC[C@]4(C)[C@H]3CC[C@@]21C [17-Caproylprogesterone] | 4.4 |  |  |  | 
14 | C[C@]12CC[C@H]3[C@@H](CCC4=CC(=O)CC[C@@]43C)[C@@H]1CC[C@H]2O [17-Epitestosterone] | 2.8 |  |  |  | 
15 | CC[C@]1(O)CC[C@H]2[C@@H]3CCC4=CC(=O)CC[C@@H]4[C@H]3CC[C@@]21C [17-Hydroxy-19-nor-17α-pregn-4-en-3-one] |  |  | 8.24 | 1.52 | 
16 | C[C@@H]1C=C2CC(=O)CC[C@]2(C)[C@H]2CC[C@]3(C)[C@@H](O)CC[C@H]3[C@H]12 [17β-Hydroxy-7α-methylandrost-5-en-3-one] | 3.0 |  |  |  | IC50 [1]: 2880 nM; decrease in binding relative to testosterone ([1]; mPRα, compared with testosterone of ref 10): 10 fold
17 | CC(C)[C@@H]1C[C@H]2[C@@H]3CCC4=CC(=O)CC[C@@H]4[C@H]3CC[C@]2(C)[C@H]1O [17β-Hydroxy-16α-isopropylestr-4-en-3-one] |  |  | 7.72 | 1.00 | 
18 | C[C@]1(O)CC[C@H]2[C@@H]3CCC4=CC(=O)CC[C@@H]4[C@H]3CC[C@@]21C [17β-Hydroxy-17α-methylestr-4-en-3-one] |  |  | 7.66 | 0.94 | 

Row | Molecule | RBA (Relative Binding Affinity) [1] [%] | binding to hu-mPRα (in words) [1] | pIC50 (mean) [5] | logRBA [5] | other results
19 | CC(=O)[C@H]1CC[C@H]2[C@@H]3CCC4=CC(=O)CC[C@]4(CO)[C@H]3CC[C@]12C [19-Hydroxyprogesterone] | 0.7 | low binding affinities |  |  | 
20 | CC(=O)[C@H]1CC[C@H]2[C@@H]3CCC4=CC(=O)CC[C@@H]4[C@H]3CC[C@]12C [19-Norprogesterone] |  |  | 8.53 | 1.81 | binding affinity for nPR compared with mPRα [4]: greater binding affinity for nPR than mPRα
21 | C=CC[C@]1(O)CC[C@H]2[C@@H]3CCC4=CCCC[C@@H]4[C@H]3CC[C@@]21C [Allylestrenol] |  |  | 7.04 | 0.32 | 
22 | C[C@]12CCC(=O)C=C1CC[C@@H]1[C@@H]2CC[C@]2(C)C(=O)CC[C@@H]12 [Androst-4-ene-3,17-dione] |  | unable to bind | 6.02 | −0.70 | 
23 | C[C@]12CCC(=O)C=C1CC[C@@H]1[C@@H]2CC[C@@]2(C)[C@H]1CC[C@]2(O)C(=O)CO [Cortexolone (11-deoxycortisol), 11-deoxycortisol] | 1.8 | less potent than deoxycorticosterone |  |  | IC50 [1]: 4850 nM
24 | C[C@]12CCC(=O)C=C1CC[C@@H]1[C@@H]2[C@@H](O)C[C@@]2(C)[C@H]1CC[C@]2(O)C(=O)CO [Cortisol (hydrocortisone), Cortisol] |  | complete loss of affinity |  |  | 
25 | C[C@]12CC[C@@H]3c4ccc(O)cc4CC[C@H]3[C@@H]1CC[C@@H]2O [Estradiol-17β] |  | no binding affinity |  |  | 
26 | C#C[C@]1(O)CC[C@H]2[C@@H]3CCC4=CC(=O)CC[C@]4(C)[C@H]3CC[C@@]21C [Ethisterone] |  |  |  |  | binding affinity for nPR compared with mPRα [4]: greater binding affinity for nPR than mPRα
27 | CC[C@]1(O)CC[C@H]2[C@@H]3CCC4=CCCC[C@@H]4[C@H]3CC[C@@]21C [Ethylestrenol] |  |  | 7.21 | 0.49 | 
28 | C#C[C@]1(O)CC[C@H]2[C@@H]3CCC4=CCCC[C@@H]4[C@H]3CC[C@@]21C [Lynestrenol] |  |  | 6.95 | 0.23 | 
29 | CC#C[C@]1(O)CC[C@H]2[C@@H]3CCC4=CC(=O)CCC4=C3[C@@H](c3ccc(N(C)C)cc3)C[C@@]21C [Mifepristone] |  |  |  |  | binding to hu-mPRα (in words) ([4]; earlier series, listed as RU486): little or no affinity; also recorded: does not bind
30 | C[C@]12CC[C@H]3[C@@H](CCC4=CC(=O)CC[C@@H]43)[C@@H]1CC[C@@H]2O [Nandrolone, 19-nortestosterone] |  |  | 7.20 | 0.48 | 
31 | CC(=O)[C@H]1CC[C@H]2[C@@H]3CCC4=CC(=O)C=C[C@]4(C)[C@H]3CC[C@]12C [Pregna-1,4-diene-3,20-dione] | 93.5 | little or no influence relative to the progesterone response |  |  | IC50 [1]: 93.5 nM
32 | CC(=O)[C@H]1CC[C@H]2[C@@H]3C=CC4=CC(=O)CC[C@]4(C)[C@H]3CC[C@]12C [Pregna-4,6-diene-3,20-dione] | 98.9 | little or no influence relative to the progesterone response |  |  | IC50 [1]: 88.4 nM
33 | CC(=O)[C@H]1CC[C@H]2[C@@H]3CCC4=CC(=O)CC[C@]4(C)[C@H]3CC[C@]12C [Progesterone] |  |  |  |  | IC50 [1]: 87.4 nM
34 | CCC(=O)[C@@]1(C)CC[C@H]2[C@@H]3CCC4=CC(=O)CCC4=C3CC[C@@]21C [Promegestone] |  |  | 8.90 | 2.18 | binding to hu-mPRα (in words) ([4]; earlier series, listed as R5020): little or no affinity; also recorded: poor binding affinities
35 | C[C@]12CC[C@H]3[C@@H](CCC4=CC(=O)CC[C@@]43C)[C@@H]1CC[C@@H]2O [Testosterone] |  |  | 6.02 | −0.70 | RBA for hu-mPRα ([4]; progesterone = 100 %, earlier series): 22.4%
36 | C#C[C@]1(O)CC[C@H]2[C@@H]3CCC4=CC(=O)CC[C@@H]4[C@H]3CC[C@@]21C [norethisterone] |  |  |  |  | binding affinity for nPR compared with mPRα [4]: greater binding affinity for nPR than mPRα
